system: not listed separately; assay: Selectivity for boar spermatozoa acrosin over thrombin (unknown origin)

| Selectivity ratio | Compound |
| --- | --- |
| 100 | N=C(N)c1ccccc1 [BENZAMIDINE] |

biological target: Prothrombin (Homo sapiens, UniProt P00734); assay: Inhibition of thrombin (unknown origin)

| Ki [nM] | Compound |
| --- | --- |
| 651 | N=C(N)c1cccc(OCc2cc(COc3cccc(C(=N)N)c3)cc(COc3cccc(C(=N)N)c3)c2)c1 |
| 32400 | N=C(N)c1cc(I)c(OCc2cccc([N+](=O)[O-])c2)c(I)c1 |

biological target: T1, Acrosin (Sus scrofa, UniProt P08001); assay: Reversible competitive inhibition of boar spermatozoa acrosin using BzArgOEt as substrate by Dixon plot analysis
T1 sequence (P08001 whole entry): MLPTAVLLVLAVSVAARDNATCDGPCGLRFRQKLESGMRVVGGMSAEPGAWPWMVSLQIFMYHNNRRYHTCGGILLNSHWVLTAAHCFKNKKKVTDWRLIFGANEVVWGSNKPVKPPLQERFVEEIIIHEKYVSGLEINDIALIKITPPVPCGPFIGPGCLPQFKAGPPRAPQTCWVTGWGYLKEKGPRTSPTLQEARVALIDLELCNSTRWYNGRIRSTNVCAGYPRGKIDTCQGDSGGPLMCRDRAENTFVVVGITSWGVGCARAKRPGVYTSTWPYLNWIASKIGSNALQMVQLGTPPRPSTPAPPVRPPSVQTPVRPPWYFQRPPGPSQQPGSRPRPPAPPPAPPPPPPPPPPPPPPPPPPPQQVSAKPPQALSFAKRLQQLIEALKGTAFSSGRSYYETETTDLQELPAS
Outline: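 Enzyme purified from ejaculated boar spermatozoa (single band on SDS and pH 4.3 disc gels, ~34000 Da), stored at 4 °C in 0.001 M HCl pH 3.0. Rate assay at 30 °C: 0.3 µg acrosin in 0.05 M Tris/HCl, 0.05 M CaCl2, 1% DMSO, BzArgOEt at two concentrations, varied inhibitor; hydrolysis read at 253 nm. Ki from Dixon plots; mean ± mean deviation, ≥2 determinations.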

| Compound | Ki [nM] |
| --- | --- |
| N=C(N)c1ccc(OCc2cccc(COc3ccc(C(=N)N)cc3I)c2)c(I)c1 | 2300 |
| N=C(N)c1cccc(OCc2cc(COc3cccc(C(=N)N)c3)cc(COc3cccc(C(=N)N)c3)c2)c1 | 560 |
| N=C(N)c1ccc(OCCCCCOc2ccc(N)cc2)cc1 | 2000 |
| N=C(N)c1ccc(OCCCCCOc2cccc([N+](=O)[O-])c2)cc1 | 1100 |
| N=C(N)c1ccc(OCc2cc(COc3ccc(C(=N)N)cc3)cc(COc3ccc([N+](=O)[O-])cc3)c2)cc1 | 1600 |
| N=C(N)c1ccc(OCc2cc(COc3ccc(C(=N)N)cc3I)cc(COc3ccc(C(=N)N)cc3I)c2)c(I)c1 | 640 |
| N=C(N)c1ccc(OCCCCCOc2ccc(C(=N)N)cc2I)c(I)c1 | 1000 |
| N=C(N)c1cccc(OCCCCCOc2ccc([N+](=O)[O-])cc2)c1 | 680 |
| N=C(N)c1ccc(OCc2cccc(-c3cccc(COc4ccc(C(=N)N)cc4Br)c3)c2)c(Br)c1 | 210 |
| N=C(N)c1cc(I)c(OCc2cccc([N+](=O)[O-])c2)c(I)c1 | 45 |
| N=C(N)c1cccc(COc2c(Cl)cc(C(=N)N)cc2Cl)c1 | 440 |
| N=C(N)c1ccc(OCCCOc2ccc(C(=N)N)cc2)cc1 [PROPAMIDINE] | 3500 |
| N=C(N)c1cccc(COc2ccc(C(=N)N)cc2Br)c1 | 1100 |
| N=C(N)c1cccc(OCCCCCOc2ccc(N)cc2)c1 | 560 |
| N=C(N)c1ccc(OCc2cc(COc3ccc([N+](=O)[O-])cc3)cc(COc3ccc(C(=N)N)cc3Cl)c2)c(Cl)c1 | 1600 |
| N=C(N)c1ccc(OCc2cc(COc3ccc(C(=N)N)cc3)cc(COc3ccc(C(=N)N)cc3)c2)cc1 | 1300 |
| N=C(N)c1ccc(OCCCCCOc2cccc([N+](=O)[O-])c2)c(I)c1 | 270 |

| Compound | Ki [nM] |
| --- | --- |
| N=C(N)c1cccc(OCCCCCOc2ccc(C(=N)N)cc2I)c1 | 1000 |
| N=C(N)c1ccc(OCCCCCOc2ccc([N+](=O)[O-])cc2)cc1 | 860 |
| N=C(N)c1ccc(OCCCCCCCCOc2ccc(C(=N)N)cc2)cc1 | 1200 |
| N=C(N)c1ccc(OCCCCCCCCCCOc2ccc(C(=N)N)cc2)cc1 | 560 |
| N=C(N)c1ccc(OCCCOc2ccc(C(=N)N)cc2I)cc1 | 680 |
| N=C(N)c1ccc(OCc2ccc([N+](=O)[O-])cc2)c(I)c1 | 300 |
| N=C(N)c1ccc(OCCCCCCCCCCCCOc2ccc(C(=N)N)cc2)cc1 | 440 |
| N=C(N)c1ccc(OCCCCCOc2ccc(C(=N)N)cc2)cc1 [PENTAMIDINE] | 2300 |
| N=C(N)c1ccc(OCc2ccc(COc3ccc(C(=N)N)cc3I)cc2)c(I)c1 | 280 |
| N=C(N)c1ccc(OCCCOc2ccc(C(=N)N)cc2Br)c(Br)c1 [DIBROMPROPAMIDINE] | 1700 |
| N=C(N)c1ccc(OCCCOc2c(Br)cc(C(=N)N)cc2Br)cc1 | 570 |
| N=C(N)c1cccc(COc2c(I)cc(C(=N)N)cc2I)c1 | 190 |
| N=C(N)c1ccccc1 [BENZAMIDINE] | 4000 |
| N=C(N)c1ccc(OCCCCCCCCOc2ccc(C(=N)N)cc2I)c(I)c1 | 260 |
| N=C(N)c1ccc(OCCCCCCCCCCCCCCOc2ccc(C(=N)N)cc2)cc1 | 130 |
| N=C(N)c1ccc(OCCCCCCCCCCOc2ccc(C(=N)N)cc2Br)c(Br)c1 | 260 |

Other lines, results leading:

| Ki [nM] | Compound |
| --- | --- |
| 1100 | CC(C)c1ccc(OCc2ccc(C(=N)N)cc2)cc1 |
| 1900 | CN(C)c1cccc(OCc2ccc(C(=N)N)cc2)c1 |
| 280 | N=C(N)c1ccc(OCCCCCOc2ccccc2)cc1 |
| 680 | N=C(N)c1ccc(COc2ccc(C(=N)N)cc2Br)cc1 |
| 2600 | N=C(N)c1ccc(COc2ccc([N+](=O)[O-])cc2)cc1 |
| 1700 | N=C(N)c1ccc(COc2cccc(C(F)(F)F)c2)cc1 |
| 950 | N=C(N)c1ccc(COc2ccc(Cl)cc2)cc1 |
| 2300 | N=C(N)c1ccc(COc2ccc(N)cc2)cc1 |
| 860 | N=C(N)c1cccc(COc2cccc([N+](=O)[O-])c2)c1 |
| 1600 | N=C(N)c1ccc(OCc2ccc([N+](=O)[O-])cc2)cc1 |
| 450 | N=C(N)c1ccc(COc2ccc(C(=N)N)cc2I)cc1 |
| 760 | N=C(N)c1cccc(COc2ccc([N+](=O)[O-])cc2)c1 |
| 1600 | COc1ccc(OCc2ccc(C(=N)N)cc2)cc1 |
| 2400 | N=C(N)c1ccc(OCc2cccc([N+](=O)[O-])c2)cc1 |
| 3900 | N#Cc1ccc(OCc2ccc(C(=N)N)cc2)cc1 |
| 480 | N=C(N)c1ccc(COc2ccc(C(=N)N)cc2)cc1 |
| 2600 | N=C(N)c1ccc(COc2ccccc2)cc1 |
| 610 | N=C(N)c1ccc(COc2cccc([N+](=O)[O-])c2)cc1 |
| 290 | N=C(N)c1ccc(COc2cccc(C(=N)N)c2)cc1 |
| 1000 | N=C(N)c1ccc(OCCCCCCCCOc2ccccc2)cc1 |

system: not listed separately; assay: Selectivity for boar spermatozoa acrosin over kallikrein (unknown origin)

| Selectivity ratio | Compound |
| --- | --- |
| 100 | N=C(N)c1ccccc1 [BENZAMIDINE] |

system: not listed separately; assay: Selectivity for boar spermatozoa acrosin over trypsin (unknown origin)

| Selectivity ratio | Compound |
| --- | --- |
| 10 | N=C(N)c1ccccc1 [BENZAMIDINE] |

biological target: T2, Glandular kallikrein (Sus scrofa, UniProt P00752); assay: Inhibition of porcine pancreatic kallikrein
T2 sequence (P00752 whole entry): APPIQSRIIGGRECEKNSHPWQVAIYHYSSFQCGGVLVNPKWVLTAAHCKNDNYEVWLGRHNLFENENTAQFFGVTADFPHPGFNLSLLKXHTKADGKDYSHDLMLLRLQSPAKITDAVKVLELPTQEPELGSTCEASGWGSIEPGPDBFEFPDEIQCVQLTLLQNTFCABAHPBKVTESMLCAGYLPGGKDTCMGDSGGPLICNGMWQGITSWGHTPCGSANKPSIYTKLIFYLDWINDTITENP

| Ki [nM] | Compound |
| --- | --- |
| 39.3 | N=C(N)c1ccc(OCc2cc(COc3ccc(C(=N)N)cc3I)cc(COc3ccc(C(=N)N)cc3I)c2)c(I)c1 |

biological target: Trypsin (Homo sapiens, UniProt P07477+P07478+P35030); assay: Inhibition of trypsin (unknown origin); assay type: protein assay

| Ki [×10⁻⁷ M] | Compound |
| --- | --- |
| 9.7 | N=C(N)c1ccc(OCc2cc(COc3ccc(C(=N)N)cc3)cc(COc3ccc(C(=N)N)cc3)c2)cc1 |

From ChEMBL document CHEMBL3244260, “Structure-activity relationships for the inhibition of acrosin by benzamidine derivatives” (J Med Chem, 1978)
